Experimental data taken from ChEMBL document CHEMBL3352437, “Novel 3,5-bis(arylidene)-4-oxo-1-piperidinyl dimers: structure-activity relationships and potent antileukemic and antilymphoma cytotoxicity” (Eur J Med Chem, 2014).

Tests used:
[1] = system: HeLa; assay: Antiproliferative activity against human HeLa cells after 72 hrs by coulter counting analysis; assay type: functional, cell-based
Procedure, shortened: (§1)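 Cells exposed to a range of concentrations in RPMI 1640 at 37°C for 72 h. Surviving cells counted by Coulter counter. IC50 taken from concentration-response curves, mean ± SD of at least three independent experiments.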

[2] = system: CCRF-CEM; assay: Antiproliferative activity against human CEM cells after 72 hrs by coulter counting analysis; assay type: functional, cell-based; procedure, shortened: as §1
[3] = system: L1210; assay: Antiproliferative activity against mouse L1210 cells after 72 hrs by coulter counting analysis; assay type: functional, cell-based; conditions: L1210, 72 h
[4] = Antiproliferative activity against human Molt4/C8 cells after 72 hrs by coulter counting analysis; assay type: functional, cell-based; conditions: MOLT-4, 72 h; procedure, shortened: as §1
[5] = system: EL4; assay: Cytotoxicity against mouse EL4 cells assessed as dead cells at 1 uM after 24 hrs; assay type: functional
Procedure, shortened: (§2)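 Dienones added as DMSO solutions to cells in RPMI medium and incubated 24 h at 37°C. Cytotoxicity was scored as cell-membrane disruption by propidium iodide staining and expressed as percentage of dead cells, averaged over three independent experiments.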

[6] = system: BJAB; assay: Cytotoxicity against human BJAB cells assessed as dead cells at 1 uM after 24 hrs; assay type: functional; procedure, shortened: as §2
[7] = system: CCRF-CEM; assay: Cytotoxicity against human CEM cells assessed as dead cells at 1 uM after 24 hrs; assay type: functional; procedure, shortened: as §2
[8] = Cytotoxicity against human 22Rvl cells assessed as dead cells at 1 uM after 24 hrs; assay type: functional; procedure, shortened: as §2
[9] = system: MCF7; assay: Cytotoxicity against human MCF7 cells assessed as dead cells at 1 uM after 24 hrs; assay type: functional; procedure, shortened: as §2
[10] = system: Ramos; assay: Cytotoxicity against human Ramos cells assessed as dead cells at 1 uM after 24 hrs; assay type: functional; procedure, shortened: as §2
[11] = Cytotoxicity against human HuT-102 cells assessed as dead cells at 1 uM after 24 hrs; assay type: functional; procedure, shortened: as §2
[12] = system: HS27; assay: Cytotoxicity against human HS27 cells assessed as dead cells at 1 uM after 24 hrs; assay type: cell-based; conditions: hs27, 24 h
Procedure, shortened: (§3)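 Compounds added from DMSO solutions to cells in medium (RPMI; DMEM for Hs-27 fibroblasts) and incubated 24 h at 37°C. Membrane disruption scored by propidium iodide uptake. Result is percentage of dead cells, average of three independent experiments.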

[13] = system: Jurkat; assay: Cytotoxicity against human Jurkat cells assessed as dead cells at 1 uM after 24 hrs; assay type: functional; procedure, shortened: as §2
[14] = system: DU-145; assay: Cytotoxicity against human DU145 cells assessed as dead cells at 1 uM after 24 hrs; assay type: functional; procedure, shortened: as §2
[15] = system: Raji; assay: Cytotoxicity against human Raji cells assessed as dead cells at 1 uM after 24 hrs; assay type: functional; procedure, shortened: as §2
[16] = Cytotoxicity against human MOLT3 cells assessed as dead cells at 1 uM after 24 hrs; assay type: functional, MOLT-3; procedure, shortened: as §2
[17] = system: LAPC4; assay: Cytotoxicity against human LAPC4 cells assessed as dead cells at 1 uM after 24 hrs; assay type: functional; procedure, shortened: as §2
[18] = system: HCC70; assay: Cytotoxicity against human HCC70 cells assessed as dead cells at 1 uM after 24 hrs; assay type: functional; procedure, shortened: as §2
[19] = Cytotoxicity against human MCF10A cells assessed as dead cells at 1 uM after 24 hrs; assay type: cell-based; conditions: mcf-10a; procedure, shortened: as §3
[20] = Cytotoxicity against human SupT1 cells assessed as dead cells at 1 uM after 24 hrs; assay type: functional, SUP-T1; procedure, shortened: as §2
[21] = system: YT; assay: Cytotoxicity against human YT cells assessed as dead cells at 1 uM after 24 hrs; assay type: functional; procedure, shortened: as §2
[22] = Cytotoxicity against human MDA231 cells assessed as dead cells at 1 uM after 24 hrs; assay type: functional, MDA-MB-231; procedure, shortened: as §2
[23] = Cytotoxicity against human NALM6 cells assessed as dead cells at 1 uM after 24 hrs; assay type: functional, NALM-6; procedure, shortened: as §2
[24] = system: KM12; assay: Cytotoxicity against human KM12 cells assessed as inhibition of tumor growth after 24 hrs; assay type: functional, cell-based; conditions: KM12, 24 h
[25] = system: COLO 205; assay: Cytotoxicity against human COLO205 cells assessed as inhibition of tumor growth after 24 hrs; assay type: functional, cell-based; conditions: COLO 205, 24 h
[26] = Antileukemic activity against human RPMI8226 cells assessed as inhibition of tumor growth after 24 hrs; assay type: functional, cell-based; conditions: rpmi-8226
[27] = system: K562; assay: Antileukemic activity against human K562 cells assessed as inhibition of tumor growth after 24 hrs; assay type: functional, cell-based; conditions: K562, 24 h
[28] = system: SR; assay: Antileukemic activity against human SR cells assessed as inhibition of tumor growth after 24 hrs; assay type: functional, cell-based
[29] = system: SW-620; assay: Cytotoxicity against human SW620 cells assessed as inhibition of tumor growth after 24 hrs; assay type: functional, cell-based; conditions: SW-620, 24 h
[30] = system: HL-60(TB); assay: Antileukemic activity against human HL-60(TB) cells assessed as inhibition of tumor growth after 24 hrs; assay type: functional, cell-based; conditions: HL-60, 24 h
[31] = Cytotoxicity against human HCT15 cells assessed as inhibition of tumor growth after 24 hrs; assay type: functional, cell-based; conditions: HCT-15, 24 h
[32] = Cytotoxicity against human NCI60 cells assessed as inhibition of tumor growth after 24 hrs; assay type: functional, cell-based; conditions: NCI60, 24 h
[33] = system: HCC 2998; assay: Cytotoxicity against human HCC2998 cells assessed as inhibition of tumor growth after 24 hrs; assay type: functional, cell-based; conditions: HCC 2998, 24 h

In the case of `COc1cc(/C=C/C(=O)CC(=O)/C=C/c2ccc(O)c(OC)c2)ccc1O` [CURCUMIN], the IC50 [1] is reported as 21200 nM, the IC50 [2] is reported as 8160 nM and the IC50 [3] is reported as 15100 nM. It also gave an IC50 [4] of 6460 nM.
In the case of `Cc1ccc(/C=C2\CN(C(=O)C(=O)N3C/C(=C\c4ccc(C)cc4)C(=O)/C(=C/c4ccc(C)cc4)C3)C/C(=C\c3ccc(C)cc3)C2=O)cc1`, the Activity [5] is reported as 43.5%, the IC50 [1] is reported as 3790 nM and the Activity [6] is reported as 41.5%. It also gave an Activity [7] of 68.4%, an Activity [8] of 16.2% and an Activity [9] of 0%. It also gave an Activity [10] of 84.4%, an Activity [11] of 13.9% and an Activity [12] of 12%. The IC50 [2] was 7720 nM, the Activity [13] was 80.7% and the IC50 [3] was 9090 nM. It also gave an Activity [14] of 26%, an Activity [15] of 41.5% and an Activity [16] of 0.8%. It also gave an Activity [17] of 2.4%, an Activity [18] of 11.9% and an IC50 [4] of 1660 nM. It also gave an Activity [19] of 9.3%, an Activity [20] of 18.8% and an Activity [21] of 20.1%. For the same compound, the Activity [22] was 9.3% and the Activity [23] was 59.5%.
Work on `CN(C)c1ccc(/C=C2\CN(C(=O)C(=O)N3C/C(=C\c4ccc(N(C)C)cc4)C(=O)/C(=C/c4ccc(N(C)C)cc4)C3)C/C(=C\c3ccc(N(C)C)cc3)C2=O)cc1` yielded an IC50 [1] greater than 500000 nM, an IC50 [2] of 276000 nM and an IC50 [3] of 297000 nM. It also gave an IC50 [4] of 437000 nM.
With `O=C1/C(=C\c2ccccc2)CN(C(=O)CC(=O)N2C/C(=C\c3ccccc3)C(=O)/C(=C/c3ccccc3)C2)C/C1=C\c1ccccc1` the IC50 [24] was 130 nM, the IC50 [1] was 910 nM and the IC50 [25] was 160 nM. For the same compound, the IC50 [26] was 130 nM, the IC50 [27] was 50 nM and the IC50 [28] was 30 nM. The IC50 [2] was 201 nM, the IC50 [3] was 1230 nM and the IC50 [29] was 50 nM. For the same compound, the IC50 [30] was 290 nM, the IC50 [31] was 170 nM and the IC50 [32] was 240 nM. The IC50 [4] was 73 nM and the IC50 [33] was 170 nM.
For `COc1ccc(/C=C2/CN(C(=O)CC(=O)N3C/C(=C\c4ccc(OC)cc4)C(=O)/C(=C/c4ccc(OC)cc4)C3)C/C(=C\c3ccc(OC)cc3)C2=O)cc1`, the IC50 [1] was 219000 nM, the IC50 [2] was 369000 nM and the IC50 [3] was greater than 500000 nM. The IC50 [4] was 449000 nM.
`O=C1/C(=C/c2ccccc2)CN(C(=O)C(=O)N2C/C(=C\c3ccccc3)C(=O)/C(=C/c3ccccc3)C2)C/C1=C\c1ccccc1` gave an IC50 [1] of 1000 nM, an IC50 [26] of 30 nM and an IC50 [28] of 20 nM. It also gave an IC50 [2] of 750 nM, an IC50 [3] of 4460 nM and an IC50 [31] of 300 nM. It also gave an IC50 [32] of 310 nM and an IC50 [4] of 462 nM.
For `COc1ccc(/C=C2\CN(C(=O)C(=O)N3C/C(=C\c4ccc(OC)cc4)C(=O)/C(=C/c4ccc(OC)cc4)C3)C/C(=C\c3ccc(OC)cc3)C2=O)cc1`, the Activity [5] was 71.7%, the IC50 [1] was 59900 nM and the Activity [6] was 45.8%. It also gave an Activity [7] of 71.9%, an Activity [8] of 0% and an Activity [9] of 16.2%. The Activity [10] was 53.7%, the Activity [11] was 6.7% and the Activity [12] was 0.6%. For the same compound, the IC50 [2] was 95100 nM, the Activity [13] was 72% and the IC50 [3] was 202000 nM. It also gave an Activity [14] of 11.4%, an Activity [15] of 69.1% and an Activity [16] of 49.6%. For the same compound, the Activity [17] was 1.9%, the Activity [18] was 14.7% and the IC50 [4] was 33100 nM. The Activity [19] was 9.9%, the Activity [20] was 15.2% and the Activity [21] was 5.8%. The Activity [22] was 0.6% and the Activity [23] was 62.6%.
